Assay results from ChEMBL document CHEMBL1148135, “Constituents of Chinese propolis and their antiproliferative activities” (J Nat Prod, 2002).
Counter-ions that a name gives are not always drawn. Active and inactive are the calls of the source. The calls are words filed in the database; no cut-off is given here.

Experiments:
[1] = Antiproliferative activity against mouse 26-L5 cells after 72 hrs by MTT assay; format: functional, cell-based
How it was run: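 Murine colon 26-L5 carcinoma cells kept in RPMI with 10% fetal calf serum. 2500 cells per well were left to attach for 24 h at 37 °C under 5% CO2, then exposed for 72 h to varying concentrations in medium, from a DMSO stock (<0.1% DMSO). MTT was added for 2 h and formazan read at 550 nm. EC50 was taken from the mean of four wells.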

A549 = experiment: Antiproliferative activity against human A549 cells after 72 hrs by MTT assay; format: functional, cell-based; conditions: A549, 72 h
How it was run: (§1)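 Cells kept in Eagle's MEM with 10% fetal calf serum. 2500 cells per well were left to attach for 24 h at 37 °C under 5% CO2, then given varying concentrations for 72 h. Samples were dissolved in DMSO and diluted in medium (DMSO <0.1%). After 2 h with MTT, formazan was read at 550 nm. EC50 was taken from the mean of four wells.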

HeLa = experiment: Antiproliferative activity against human HeLa cells after 72 hrs by MTT assay; format: functional, cell-based; how it was run: as §1
HT-1080 = experiment: Antiproliferative activity against human HT1080 cells after 72 hrs by MTT assay; format: functional, cell-based; conditions: HT-1080, 72 h; how it was run: as §1
[2] = Antiproliferative activity against mouse B16-BL6 cells after 72 hrs by MTT assay; format: functional, cell-based; conditions: B16-BL6, 72 h; how it was run: as §1
[3] = DPPH radical scavenging activity after 30 mins; format: functional
How it was run: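 Samples in EtOH were vortexed with an equal volume of DPPH solution ([…] before mixing). Absorbance was read at 520 nm after 30 min.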

| SMILES | EC50 [1] [µM] | EC50 (A549) [µM] | EC50 (HeLa) [µM] | EC50 (HT-1080) [µM] | EC50 [2] [µM] | Activity [3] |
| --- | --- | --- | --- | --- | --- | --- |
| COc1ccc(/C=C/C(=O)O)cc1O [ISOFERULIC ACID] | > 515 | > 515 | > 515 | > 515 | > 515 | – |
| COc1cc(/C=C/C(=O)OCc2ccccc2)ccc1O [BENZYL FERULATE] | 46.4 | 92.8 | 51.1 | 46.7 | 63.7 | – |
| O=C1C[C@@H](c2ccccc2)Oc2cc(O)cc(O)c21 [PINOCEMBRIN] | 75.6 | 229 | 108 | 92.4 | 68 | – |
| COc1ccc(/C=C/C(=O)O)cc1OC [O,O'-DIMETHYLCAFFEIC ACID] | > 480 | > 480 | > 480 | > 480 | > 480 | – |
| COc1cc(O)c2c(=O)cc(-c3ccccc3)oc2c1 [TECHTOCHRYSIN] | 273 | > 370 | > 370 | 358 | 226 | – |
| O=C(/C=C/c1ccc(O)c(O)c1)OCc1ccccc1 [BENZYL CAFFEATE] | 1.01 | 35 | 2.33 | 9.74 | 9.78 | Active |
| O=c1cc(-c2ccccc2)oc2cc(O)cc(O)c12 [CHRYSIN] | 109 | 233 | 111 | 94.9 | 74.4 | – |
| CC[C@H](C)C(=O)O[C@H]1C(=O)c2c(O)cc(O)cc2O[C@@H]1c1ccccc1 | 78.9 | 160 | 116 | 143 | 185 | – |
| COc1cc(O)c2c(c1)O[C@H](c1ccccc1)CC2=O [PINOSTROBIN] | 128 | > 370 | 202 | 156 | 111 | – |
| O=C(/C=C/c1ccc(O)c(O)c1)OCCc1ccccc1 [CAFFEIC ACID PHENETHYL ESTER] | 0.3 | 27.9 | 2.36 | 9.5 | 6.79 | Active |
| O=c1c(O)c(-c2ccccc2)oc2cc(O)cc(O)c12 [GALANGIN] | 19.2 | 93.6 | 79 | 35.7 | 26.8 | – |
| O=c1cc(-c2ccccc2)oc2cc(O)c(C/C=C/c3ccccc3)c(O)c12 | > 270 | > 270 | > 270 | > 270 | > 270 | – |
| O=c1cc(-c2ccc(O)cc2)oc2cc(O)cc(O)c12 [APIGENIN] | 25 | 101 | 92.7 | 36.6 | 31.6 | – |
| COc1cccc2c1C(=O)c1c(O)c3c(c(O)c1C2=O)C[C@@](O)(C(=O)CO)C[C@@H]3O[C@H]1C[C@H](N)[C@H](O)[C@H](C)O1 [DOXORUBICIN HYDROCHLORIDE] | 0.02 | 0.04 | 0.02 | 0.02 | 0.11 | – |
| COc1cc(O)c2c(=O)c(O)c(-c3ccccc3)oc2c1 [IZALPININ] | 30.3 | > 350 | 106 | > 350 | > 350 | – |
| O=c1[nH]cc(F)c(=O)[nH]1 [FLUOROURACIL] | 0.31 | 3.61 | 0.23 | 1.38 | 1.23 | – |
